Measurements taken from article PMC2943143 (Biochemical pharmacology, 2010).
Values joined by “and” are separate entries in the source; they are usually repeats but may differ in a detail not shown here. Equal values may be shown once. “Also recorded” adds a separate entry of the source.

Key:
Xanthine oxidase = conditions: read-out: IC50, Xanthine oxidase; cited from earlier work
human pol ε = human pol ε (Homo sapiens, UniProt Q07864); assay: Pol assay, human pol ε; type: biochemical
In short: (§1)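 Test compound was dissolved in DMSO and sonicated 30 s. It was preincubated with enzyme (0.05 unit final) in 50 mM Tris-HCl pH 7.5, 1 mM DTT, 50% glycerol and 0.1 mM EDTA at 0 °C for 10 min. This was added to each enzyme's standard reaction mix with poly(dA)/oligo(dT)18 (A/T = 2/1) template-primer and dTTP substrate, then incubated at 37 °C for 60 min. Activity is given as % of inhibitor-free control.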

HCV NS3 protease = conditions: read-out: IC50, HCV NS3 protease; cited from earlier work
human pol δ = human pol δ (Homo sapiens, UniProt P28340); assay: Pol assay, human pol δ; type: biochemical
Sequence of human pol δ (P28340 whole entry): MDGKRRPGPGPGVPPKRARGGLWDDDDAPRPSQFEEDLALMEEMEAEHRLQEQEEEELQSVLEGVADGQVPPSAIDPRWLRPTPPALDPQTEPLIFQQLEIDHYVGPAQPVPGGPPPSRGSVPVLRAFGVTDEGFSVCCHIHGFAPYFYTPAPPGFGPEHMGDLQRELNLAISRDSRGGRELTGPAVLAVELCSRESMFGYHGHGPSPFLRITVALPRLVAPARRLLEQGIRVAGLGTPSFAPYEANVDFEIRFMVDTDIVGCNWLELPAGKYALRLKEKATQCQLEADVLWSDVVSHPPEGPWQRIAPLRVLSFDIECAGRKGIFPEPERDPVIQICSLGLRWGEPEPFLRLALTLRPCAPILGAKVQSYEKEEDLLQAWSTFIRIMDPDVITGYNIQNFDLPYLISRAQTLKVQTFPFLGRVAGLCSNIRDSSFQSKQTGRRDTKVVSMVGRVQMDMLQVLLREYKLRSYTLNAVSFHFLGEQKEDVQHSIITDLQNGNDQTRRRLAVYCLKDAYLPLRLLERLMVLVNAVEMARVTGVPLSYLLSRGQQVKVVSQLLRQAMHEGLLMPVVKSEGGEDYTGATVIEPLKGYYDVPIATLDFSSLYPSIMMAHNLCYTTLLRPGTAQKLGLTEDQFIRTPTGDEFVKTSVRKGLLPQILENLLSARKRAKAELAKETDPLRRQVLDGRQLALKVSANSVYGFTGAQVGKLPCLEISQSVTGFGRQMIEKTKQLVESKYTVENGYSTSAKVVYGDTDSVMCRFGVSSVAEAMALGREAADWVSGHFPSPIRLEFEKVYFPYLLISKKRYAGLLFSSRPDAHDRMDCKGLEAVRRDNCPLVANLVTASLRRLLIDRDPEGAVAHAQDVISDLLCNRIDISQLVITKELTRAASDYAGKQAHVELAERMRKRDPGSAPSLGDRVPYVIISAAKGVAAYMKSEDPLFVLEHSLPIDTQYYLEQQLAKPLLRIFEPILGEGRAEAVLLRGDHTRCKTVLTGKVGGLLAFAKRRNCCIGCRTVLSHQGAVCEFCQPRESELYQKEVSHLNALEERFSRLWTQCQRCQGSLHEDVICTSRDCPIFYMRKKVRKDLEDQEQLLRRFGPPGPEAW
In short: as §1

rice pol λ = rice pol λ (Oryza sativa subsp. japonica, UniProt Q67VC8); assay: Pol assay, rice pol λ; type: biochemical; conditions: supplemental Fig. S1A
In short: as §1

Aminopeptidase N = conditions: read-out: IC50, Aminopeptidase N; cited from earlier work
mouse pol ι = mouse pol ι (Mus musculus, UniProt Q6R3M4); assay: Pol assay, mouse pol ι; type: biochemical
Sequence of mouse pol ι (Q6R3M4 whole entry): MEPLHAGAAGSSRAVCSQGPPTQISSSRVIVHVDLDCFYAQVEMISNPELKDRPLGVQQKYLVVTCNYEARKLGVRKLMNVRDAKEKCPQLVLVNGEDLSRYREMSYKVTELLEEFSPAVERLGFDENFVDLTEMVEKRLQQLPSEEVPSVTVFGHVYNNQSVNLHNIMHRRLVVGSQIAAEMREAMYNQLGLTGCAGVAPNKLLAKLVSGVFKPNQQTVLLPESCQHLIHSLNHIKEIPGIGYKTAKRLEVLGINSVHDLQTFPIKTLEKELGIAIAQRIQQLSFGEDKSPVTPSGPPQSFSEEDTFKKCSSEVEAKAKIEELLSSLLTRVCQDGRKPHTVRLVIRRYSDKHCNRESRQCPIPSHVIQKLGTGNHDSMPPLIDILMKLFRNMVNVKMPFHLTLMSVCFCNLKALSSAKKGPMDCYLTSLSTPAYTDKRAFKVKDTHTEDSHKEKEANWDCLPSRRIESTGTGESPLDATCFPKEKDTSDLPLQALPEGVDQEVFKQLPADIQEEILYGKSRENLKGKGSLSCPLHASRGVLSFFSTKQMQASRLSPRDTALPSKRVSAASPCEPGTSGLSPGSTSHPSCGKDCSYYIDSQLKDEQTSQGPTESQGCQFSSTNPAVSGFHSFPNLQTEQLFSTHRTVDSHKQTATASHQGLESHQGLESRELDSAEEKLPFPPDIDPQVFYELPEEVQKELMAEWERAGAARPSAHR
In short: as §1

[1] = target: mouse IMP dehydrogenase (type II) (Mus musculus, UniProt P24547); assay: IMP dehydrogenase assay; type: biochemical; conditions: highest tested concentration 1 μM, supplemental Fig. S1B
bovine DNase I = bovine DNase I (Bos taurus, UniProt P00639); assay: DNase I assay; type: biochemical; conditions: highest tested concentration 1 μM, supplemental Fig. S1B
Sequence of bovine DNase I (P00639 23-282): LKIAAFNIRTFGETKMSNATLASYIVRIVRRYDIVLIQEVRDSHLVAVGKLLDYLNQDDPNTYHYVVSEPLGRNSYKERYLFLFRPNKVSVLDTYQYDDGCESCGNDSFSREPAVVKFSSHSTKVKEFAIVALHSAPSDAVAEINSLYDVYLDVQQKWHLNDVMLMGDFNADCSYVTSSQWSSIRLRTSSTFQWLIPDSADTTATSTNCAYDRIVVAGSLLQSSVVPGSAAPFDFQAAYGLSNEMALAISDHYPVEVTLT
In short: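 Topoisomerases I and II were purified from human placenta, and DNase I came from bovine pancreas. Each activity was measured in a standard assay following the supplier's specifications.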

calf pol α = target: T1, calf pol α (Bos taurus, UniProt A0AAA9TD94); assay: Pol assay, calf pol α; type: biochemical; conditions: for Ki: pol α, Dixon plot
T1 sequence (A0AAA9TD94 1-1441): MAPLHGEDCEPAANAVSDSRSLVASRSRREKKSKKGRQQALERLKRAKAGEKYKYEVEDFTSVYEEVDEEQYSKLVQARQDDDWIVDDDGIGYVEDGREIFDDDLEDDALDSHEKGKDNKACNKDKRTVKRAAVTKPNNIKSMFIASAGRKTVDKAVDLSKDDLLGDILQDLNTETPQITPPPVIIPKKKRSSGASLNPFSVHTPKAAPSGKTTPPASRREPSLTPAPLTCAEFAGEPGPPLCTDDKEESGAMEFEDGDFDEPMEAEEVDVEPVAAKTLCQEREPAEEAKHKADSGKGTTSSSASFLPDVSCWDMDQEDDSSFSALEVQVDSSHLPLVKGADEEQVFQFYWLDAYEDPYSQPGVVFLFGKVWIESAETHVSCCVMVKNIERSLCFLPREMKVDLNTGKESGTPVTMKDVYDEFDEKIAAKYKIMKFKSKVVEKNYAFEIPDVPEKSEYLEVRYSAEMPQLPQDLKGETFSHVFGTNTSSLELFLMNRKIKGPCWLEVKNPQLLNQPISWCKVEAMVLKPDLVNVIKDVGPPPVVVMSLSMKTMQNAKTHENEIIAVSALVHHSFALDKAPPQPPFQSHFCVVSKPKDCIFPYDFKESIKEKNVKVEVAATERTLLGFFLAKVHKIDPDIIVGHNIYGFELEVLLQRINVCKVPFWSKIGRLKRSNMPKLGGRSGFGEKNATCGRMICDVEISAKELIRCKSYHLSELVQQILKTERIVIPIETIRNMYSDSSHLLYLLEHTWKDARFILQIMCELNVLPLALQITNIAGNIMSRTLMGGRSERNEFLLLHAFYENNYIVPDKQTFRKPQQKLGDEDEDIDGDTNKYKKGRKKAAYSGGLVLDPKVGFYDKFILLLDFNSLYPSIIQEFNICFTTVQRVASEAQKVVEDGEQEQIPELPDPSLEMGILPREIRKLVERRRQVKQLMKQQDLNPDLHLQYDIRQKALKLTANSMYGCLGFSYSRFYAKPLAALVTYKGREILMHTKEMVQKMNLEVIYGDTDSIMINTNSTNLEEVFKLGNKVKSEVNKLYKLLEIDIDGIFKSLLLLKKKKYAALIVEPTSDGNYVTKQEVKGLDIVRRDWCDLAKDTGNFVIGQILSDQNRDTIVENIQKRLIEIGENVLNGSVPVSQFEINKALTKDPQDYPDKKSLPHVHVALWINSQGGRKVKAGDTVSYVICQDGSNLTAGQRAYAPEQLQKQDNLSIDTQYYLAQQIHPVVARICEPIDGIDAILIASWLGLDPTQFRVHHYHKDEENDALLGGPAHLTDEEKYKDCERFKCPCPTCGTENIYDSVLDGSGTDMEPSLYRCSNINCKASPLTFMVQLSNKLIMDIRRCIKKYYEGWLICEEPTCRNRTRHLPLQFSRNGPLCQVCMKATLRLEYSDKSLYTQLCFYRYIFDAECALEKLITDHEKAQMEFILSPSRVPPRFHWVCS
In short: as §1

calf primase of pol α = assay: Primase assay; type: biochemical; conditions: highest tested concentration 1 μM, supplemental Fig. S1B
[2] = system: rat liver microsomal 5 α-reductase; conditions: cited from earlier work
T4 polynucleotide kinase = T4 polynucleotide kinase (Enterobacteria phage T4, UniProt P06855); assay: T4 polynucleotide kinase assay; type: biochemical; conditions: highest tested concentration 1 μM, supplemental Fig. S1B
Sequence of T4 polynucleotide kinase (P06855 whole entry): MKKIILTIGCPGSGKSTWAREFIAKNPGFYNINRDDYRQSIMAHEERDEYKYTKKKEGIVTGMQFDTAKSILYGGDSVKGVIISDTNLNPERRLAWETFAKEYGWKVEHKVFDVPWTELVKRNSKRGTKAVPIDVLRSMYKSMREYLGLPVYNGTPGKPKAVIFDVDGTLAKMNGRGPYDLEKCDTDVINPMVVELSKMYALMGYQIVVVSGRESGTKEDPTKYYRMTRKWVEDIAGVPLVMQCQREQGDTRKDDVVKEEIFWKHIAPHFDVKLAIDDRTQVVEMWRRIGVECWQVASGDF

human pol γ = human pol γ (Homo sapiens, UniProt P54098); assay: Pol assay, human pol γ; type: biochemical; conditions: 100 and 1,000 nM PGG, Fig. 1C; compared with B- and Y-family pols
In short: as §1

H^+, K^+- ATPase = conditions: cited from earlier work
human PCa PC-3 cells = conditions: i.p. injection, every other day, 25 mg/kg, nude mice; cited from earlier work

Sequence of human pol ε (Q07864 whole entry): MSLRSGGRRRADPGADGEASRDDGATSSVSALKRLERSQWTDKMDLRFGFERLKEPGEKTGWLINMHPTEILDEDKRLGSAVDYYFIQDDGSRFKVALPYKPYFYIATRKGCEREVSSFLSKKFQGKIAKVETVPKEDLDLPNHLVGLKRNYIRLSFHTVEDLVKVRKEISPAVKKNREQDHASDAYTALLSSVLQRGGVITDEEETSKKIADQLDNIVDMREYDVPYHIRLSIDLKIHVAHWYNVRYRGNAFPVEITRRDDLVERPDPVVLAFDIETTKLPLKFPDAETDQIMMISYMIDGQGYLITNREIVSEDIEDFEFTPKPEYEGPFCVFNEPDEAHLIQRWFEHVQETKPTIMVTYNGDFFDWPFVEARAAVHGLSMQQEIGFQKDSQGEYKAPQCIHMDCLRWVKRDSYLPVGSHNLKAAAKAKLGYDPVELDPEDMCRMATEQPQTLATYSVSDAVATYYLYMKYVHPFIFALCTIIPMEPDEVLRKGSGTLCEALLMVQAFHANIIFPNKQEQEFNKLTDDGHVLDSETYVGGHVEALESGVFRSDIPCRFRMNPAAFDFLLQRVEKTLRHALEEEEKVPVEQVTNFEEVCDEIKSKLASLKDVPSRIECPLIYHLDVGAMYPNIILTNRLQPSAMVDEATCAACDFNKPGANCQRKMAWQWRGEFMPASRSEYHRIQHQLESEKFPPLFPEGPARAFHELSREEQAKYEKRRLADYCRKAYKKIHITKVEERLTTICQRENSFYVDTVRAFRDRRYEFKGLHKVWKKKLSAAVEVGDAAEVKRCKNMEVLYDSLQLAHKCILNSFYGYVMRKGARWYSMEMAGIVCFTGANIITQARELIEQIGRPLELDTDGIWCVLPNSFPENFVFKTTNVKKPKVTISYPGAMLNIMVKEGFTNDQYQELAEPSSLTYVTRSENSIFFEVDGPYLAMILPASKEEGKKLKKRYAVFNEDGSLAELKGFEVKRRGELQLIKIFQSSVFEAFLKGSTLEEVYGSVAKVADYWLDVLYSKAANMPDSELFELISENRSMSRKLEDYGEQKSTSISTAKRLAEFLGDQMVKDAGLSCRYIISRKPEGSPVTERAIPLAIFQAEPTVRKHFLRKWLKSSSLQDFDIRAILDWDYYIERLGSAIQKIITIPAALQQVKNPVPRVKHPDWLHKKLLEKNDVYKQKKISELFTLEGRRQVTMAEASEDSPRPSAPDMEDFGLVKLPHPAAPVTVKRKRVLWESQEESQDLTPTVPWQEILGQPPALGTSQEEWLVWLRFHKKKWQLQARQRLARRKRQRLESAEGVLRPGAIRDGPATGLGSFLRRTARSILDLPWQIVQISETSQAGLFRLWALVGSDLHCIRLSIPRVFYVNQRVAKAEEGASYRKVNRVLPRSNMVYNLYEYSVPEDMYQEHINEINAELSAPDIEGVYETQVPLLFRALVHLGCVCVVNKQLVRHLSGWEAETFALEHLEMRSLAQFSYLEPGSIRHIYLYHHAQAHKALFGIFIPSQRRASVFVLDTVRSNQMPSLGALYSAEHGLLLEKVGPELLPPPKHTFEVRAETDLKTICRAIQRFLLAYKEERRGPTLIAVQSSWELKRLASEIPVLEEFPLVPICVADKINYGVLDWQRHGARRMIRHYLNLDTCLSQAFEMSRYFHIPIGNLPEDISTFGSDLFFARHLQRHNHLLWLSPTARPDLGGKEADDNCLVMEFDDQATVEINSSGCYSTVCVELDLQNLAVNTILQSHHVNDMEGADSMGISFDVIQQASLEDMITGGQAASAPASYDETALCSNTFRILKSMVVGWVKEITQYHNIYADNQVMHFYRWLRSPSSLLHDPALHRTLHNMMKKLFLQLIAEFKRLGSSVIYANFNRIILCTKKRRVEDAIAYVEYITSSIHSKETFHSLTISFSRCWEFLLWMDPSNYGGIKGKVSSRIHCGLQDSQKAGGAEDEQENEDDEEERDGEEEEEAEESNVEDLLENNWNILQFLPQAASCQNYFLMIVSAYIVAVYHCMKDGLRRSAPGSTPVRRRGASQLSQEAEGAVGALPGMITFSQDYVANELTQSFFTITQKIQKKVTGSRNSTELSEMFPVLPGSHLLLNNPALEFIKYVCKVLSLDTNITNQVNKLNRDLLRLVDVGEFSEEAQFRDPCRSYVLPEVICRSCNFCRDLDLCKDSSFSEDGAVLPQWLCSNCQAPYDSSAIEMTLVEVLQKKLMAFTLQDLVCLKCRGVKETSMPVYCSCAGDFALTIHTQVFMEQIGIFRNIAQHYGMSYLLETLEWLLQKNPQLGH

O=C(OC[C@H]1O[C@@H](OC(=O)c2cc(O)c(O)c(O)c2)[C@H](OC(=O)c2cc(O)c(O)c(O)c2)[C@@H](OC(=O)c2cc(O)c(O)c(O)c2)[C@@H]1OC(=O)c1cc(O)c(O)c(O)c1)c1cc(O)c(O)c(O)c1 [PGG, 1,2,3,4,6-penta-O-galloyl-β-D-glucose]
IC50 (Xanthine oxidase): 3200 nM
effect on pol ε activity (human pol ε; 100 and 1,000 nM PGG, Fig. 1C): significantly inhibit
IC50 (human pol ε; IC50, pol ε, range stated for replicative pols (α, δ and ε) together): < 100 nM and 13 to 66 nM
IC50 (HCV NS3 protease): 1600 nM
effect on pol δ activity (human pol δ; 100 and 1,000 nM PGG, Fig. 1C): significantly inhibit
IC50 (human pol δ; IC50, pol δ, range stated for replicative pols (α, δ and ε) together): < 100 nM and 13 to 66 nM
effect on rice pol λ activity (rice pol λ): not influenced
IC50 (Aminopeptidase N): 6500 nM
IC50 (mouse pol ι): 30 to 45 nM
effect on pol ι activity (mouse pol ι; 100 and 1,000 nM PGG, Fig. 1C): significantly inhibit
effect on mouse IMP dehydrogenase (type II) activity [1]: did not suppress
effect on bovine DNase I activity (bovine DNase I): did not suppress
apparent Vmax of pol α, DNA template-primer, decreased to (calf pol α; 5 nM PGG): 32.2%
apparent Vmax of pol α, DNA template-primer, decreased to (calf pol α; 10 nM PGG): 18.9%
apparent Vmax of pol α, DNA template-primer, decreased to (calf pol α; 15 nM PGG): 13.6%
apparent Vmax of pol α for the dNTP substrate (calf pol α; 15 nM PGG (29.2 without PGG)): 3.77 pmol/h
effect on pol α activity (calf pol α; 100 and 1,000 nM PGG, Fig. 1C): significantly inhibit
IC50 (calf pol α; IC50, pol α, poly(dA)/oligo(dT)18 and dTTP, 0.05 unit enzyme): 13 nM
Ki (calf pol α; for the DNA template-primer): 2.5 nM
Ki (calf pol α; for the dNTP substrate): 2.2 nM
Mode of Inhibition, pol α, DNA template-primer (calf pol α; Lineweaver-Burk plots): Non-competitive for DNA template-primer
Mode of Inhibition, pol α, dNTP (calf pol α; Lineweaver-Burk plots): Non-competitive for dNTP
effect of 0.05% NP-40 on the inhibitory effect on pol α (calf pol α; PGG 10 and 100 nM, supplemental Table S1): not reversed
effect of poly(rC) or BSA on the inhibitory effect on pol α (calf pol α; poly(rC) 50 μM, BSA 200 μg/ml): neither poly(rC) nor BSA influenced
effect on calf primase of pol α activity (calf primase of pol α): did not suppress
Mode of Inhibition, 5-alpha-Reductase, NADPH [2]: competitive inhibitor; also recorded: Competitive for NADPH
Mode of Inhibition, 5-alpha-Reductase, testosterone [2]: non-competitive inhibitor; also recorded: Non-competitive for testosterone
IC50 ([2]; read-out: IC50, 5-alpha-Reductase): 7800 nM
Ki ([2]; read-out: Ki, 5-alpha-Reductase, NADPH, competitive for NADPH): 480 nM
effect on T4 polynucleotide kinase activity (T4 polynucleotide kinase): did not suppress
inhibitory activity on pol γ (family A) (human pol γ): lower
Mode of Inhibition, H^+, K^+- ATPase (H^+, K^+- ATPase): Non-competitive for K^+
IC50 (H^+, K^+- ATPase; read-out: IC50, H^+, K^+- ATPase): 166 nM
growth of PC-3 cells inoculated into the tibia (human PCa PC-3 cells): positive inhibitory efficacy
